Reference: ChEMBL document CHEMBL5653631, “A Potent and Selective ULK1 Inhibitor Suppresses Autophagy and Sensitizes Cancer Cells to Nutrient Stress” (iScience, 2018)

Experiments:
[1] = biological target: Serine/threonine-protein kinase pim-2 (Homo sapiens) (UniProt Q9P1W9); assay: Inhibition of human recombinant PIM2 at 40 nM in presence of ATP by radiometric assay relative to control
[2] = biological target: Eukaryotic translation initiation factor 2-alpha kinase 1 (Homo sapiens) (UniProt Q9BQI3); assay: Inhibition of human recombinant HRI at 40 nM related to control ULK1
[3] = biological target: Ephrin type-A receptor 5 (Homo sapiens) (UniProt P54756); assay: Inhibition of human recombinant EphA5 at 15 nM related to control ULK1
[4] = biological target: T1, Tyrosine-protein kinase TXK (Homo sapiens) (UniProt P42681); assay: Inhibition of human recombinant TXK at 500 nM related to control ULK1
T1 sequence (whole entry): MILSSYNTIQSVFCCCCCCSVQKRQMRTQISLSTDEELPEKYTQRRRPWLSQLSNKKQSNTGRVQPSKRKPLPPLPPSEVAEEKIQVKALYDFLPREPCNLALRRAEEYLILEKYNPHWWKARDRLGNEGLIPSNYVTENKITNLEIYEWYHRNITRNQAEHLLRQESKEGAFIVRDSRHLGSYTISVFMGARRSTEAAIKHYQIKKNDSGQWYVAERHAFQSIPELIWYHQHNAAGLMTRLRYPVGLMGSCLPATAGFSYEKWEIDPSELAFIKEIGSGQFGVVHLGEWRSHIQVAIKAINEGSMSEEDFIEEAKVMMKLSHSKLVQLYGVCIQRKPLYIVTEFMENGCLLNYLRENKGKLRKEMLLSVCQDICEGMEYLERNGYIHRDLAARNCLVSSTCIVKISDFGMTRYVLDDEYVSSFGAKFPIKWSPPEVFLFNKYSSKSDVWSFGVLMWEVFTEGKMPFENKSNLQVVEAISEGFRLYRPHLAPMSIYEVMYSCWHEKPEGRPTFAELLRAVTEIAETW

[5] = biological target: T2, Serine/threonine-protein kinase ICK (Homo sapiens) (UniProt Q9UPZ9); assay: Inhibition of human recombinant ICK at 500 nM in presence of ATP by radiometric assay relative to control
T2 sequence (whole entry): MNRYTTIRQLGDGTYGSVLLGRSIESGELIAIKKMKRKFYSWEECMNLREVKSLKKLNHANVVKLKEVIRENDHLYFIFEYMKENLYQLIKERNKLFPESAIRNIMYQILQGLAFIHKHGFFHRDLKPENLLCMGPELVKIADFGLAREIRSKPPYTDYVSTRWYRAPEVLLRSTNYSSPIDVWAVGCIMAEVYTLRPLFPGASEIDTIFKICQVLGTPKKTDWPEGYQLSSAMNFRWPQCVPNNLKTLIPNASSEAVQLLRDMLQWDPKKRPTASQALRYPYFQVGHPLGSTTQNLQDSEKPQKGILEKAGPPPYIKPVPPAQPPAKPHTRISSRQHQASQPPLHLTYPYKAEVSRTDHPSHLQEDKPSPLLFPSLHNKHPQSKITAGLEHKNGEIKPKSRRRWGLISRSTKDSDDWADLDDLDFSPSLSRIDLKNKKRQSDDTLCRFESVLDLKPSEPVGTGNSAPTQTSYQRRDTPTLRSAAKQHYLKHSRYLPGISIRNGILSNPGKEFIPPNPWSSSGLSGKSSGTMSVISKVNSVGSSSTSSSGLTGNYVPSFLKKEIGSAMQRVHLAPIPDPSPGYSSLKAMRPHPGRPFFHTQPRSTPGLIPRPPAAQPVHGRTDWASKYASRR

[6] = biological target: Tyrosine-protein kinase Yes (Homo sapiens) (UniProt P07947); assay: Inhibition of human recombinant YES at 500 nM in presence of ATP by radiometric assay relative to control
[7] = biological target: T3, Bone morphogenetic protein receptor type-2 (Homo sapiens) (UniProt Q13873); assay: Inhibition of human recombinant BMPR2 at 500 nM in presence of ATP by radiometric assay relative to control
T3 sequence (whole entry): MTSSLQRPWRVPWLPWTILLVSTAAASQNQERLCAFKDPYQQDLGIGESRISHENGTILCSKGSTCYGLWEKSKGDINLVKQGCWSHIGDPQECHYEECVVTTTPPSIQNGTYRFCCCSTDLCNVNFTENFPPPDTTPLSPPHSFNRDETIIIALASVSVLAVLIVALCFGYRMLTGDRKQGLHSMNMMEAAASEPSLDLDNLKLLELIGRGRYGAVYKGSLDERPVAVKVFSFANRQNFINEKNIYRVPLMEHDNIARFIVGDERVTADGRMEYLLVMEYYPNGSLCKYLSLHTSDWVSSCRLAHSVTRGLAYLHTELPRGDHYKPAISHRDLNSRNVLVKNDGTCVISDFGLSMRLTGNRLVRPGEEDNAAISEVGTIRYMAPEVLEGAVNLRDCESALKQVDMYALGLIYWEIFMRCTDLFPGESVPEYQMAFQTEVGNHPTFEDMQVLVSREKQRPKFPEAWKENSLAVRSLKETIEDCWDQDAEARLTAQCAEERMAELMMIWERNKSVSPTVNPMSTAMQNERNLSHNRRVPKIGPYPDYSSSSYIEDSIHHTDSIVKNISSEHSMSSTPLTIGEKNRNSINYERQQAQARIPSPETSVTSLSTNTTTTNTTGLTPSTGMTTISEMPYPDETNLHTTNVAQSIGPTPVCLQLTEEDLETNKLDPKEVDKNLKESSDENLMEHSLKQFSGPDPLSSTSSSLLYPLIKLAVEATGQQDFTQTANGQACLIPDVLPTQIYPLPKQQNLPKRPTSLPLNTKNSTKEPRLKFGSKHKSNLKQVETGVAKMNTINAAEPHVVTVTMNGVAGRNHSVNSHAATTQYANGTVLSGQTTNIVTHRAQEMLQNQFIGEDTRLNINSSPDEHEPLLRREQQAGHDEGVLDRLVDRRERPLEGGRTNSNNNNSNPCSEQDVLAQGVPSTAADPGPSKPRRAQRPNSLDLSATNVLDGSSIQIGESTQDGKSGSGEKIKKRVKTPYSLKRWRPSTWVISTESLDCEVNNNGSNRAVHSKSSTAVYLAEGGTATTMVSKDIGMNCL
Summary of the method: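 Part of a radiometric in vitro activity panel of 327 recombinant human kinases. Each kinase was tested in duplicate at one inhibitor concentration. Activity remaining was expressed as a percentage of the vehicle control, and percent inhibition was taken as 100 minus that value.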

Ephrin type-A receptor 5 (Homo sapiens), sequence (P54756 whole entry): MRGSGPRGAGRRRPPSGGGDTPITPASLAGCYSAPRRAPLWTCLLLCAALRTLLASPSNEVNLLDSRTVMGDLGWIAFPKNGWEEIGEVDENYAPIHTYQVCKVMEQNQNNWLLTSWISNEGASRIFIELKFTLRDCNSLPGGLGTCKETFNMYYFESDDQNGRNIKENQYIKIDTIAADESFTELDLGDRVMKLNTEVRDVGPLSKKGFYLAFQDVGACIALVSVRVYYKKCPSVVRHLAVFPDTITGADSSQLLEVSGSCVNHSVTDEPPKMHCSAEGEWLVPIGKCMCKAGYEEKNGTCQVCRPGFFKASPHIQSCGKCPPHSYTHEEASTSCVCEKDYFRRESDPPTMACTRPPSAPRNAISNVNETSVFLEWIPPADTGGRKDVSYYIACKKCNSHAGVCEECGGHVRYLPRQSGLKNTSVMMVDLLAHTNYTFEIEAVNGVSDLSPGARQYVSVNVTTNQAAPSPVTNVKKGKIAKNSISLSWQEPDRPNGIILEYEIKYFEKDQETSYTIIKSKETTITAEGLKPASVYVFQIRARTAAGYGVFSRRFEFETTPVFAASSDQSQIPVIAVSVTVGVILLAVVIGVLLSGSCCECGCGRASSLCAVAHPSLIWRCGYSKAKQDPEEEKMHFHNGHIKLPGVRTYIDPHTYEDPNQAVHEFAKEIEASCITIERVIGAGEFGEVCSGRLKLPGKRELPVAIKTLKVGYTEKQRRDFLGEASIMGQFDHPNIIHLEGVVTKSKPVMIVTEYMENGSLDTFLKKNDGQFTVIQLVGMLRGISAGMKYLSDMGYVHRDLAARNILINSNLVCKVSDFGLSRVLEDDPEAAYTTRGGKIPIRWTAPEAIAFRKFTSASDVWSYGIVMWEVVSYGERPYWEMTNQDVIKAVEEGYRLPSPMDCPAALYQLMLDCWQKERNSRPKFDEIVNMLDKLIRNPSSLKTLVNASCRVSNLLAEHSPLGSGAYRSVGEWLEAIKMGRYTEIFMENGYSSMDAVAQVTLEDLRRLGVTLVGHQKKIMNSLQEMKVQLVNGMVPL
Tyrosine-protein kinase Yes (Homo sapiens), sequence (P07947 2-543 limits assumed): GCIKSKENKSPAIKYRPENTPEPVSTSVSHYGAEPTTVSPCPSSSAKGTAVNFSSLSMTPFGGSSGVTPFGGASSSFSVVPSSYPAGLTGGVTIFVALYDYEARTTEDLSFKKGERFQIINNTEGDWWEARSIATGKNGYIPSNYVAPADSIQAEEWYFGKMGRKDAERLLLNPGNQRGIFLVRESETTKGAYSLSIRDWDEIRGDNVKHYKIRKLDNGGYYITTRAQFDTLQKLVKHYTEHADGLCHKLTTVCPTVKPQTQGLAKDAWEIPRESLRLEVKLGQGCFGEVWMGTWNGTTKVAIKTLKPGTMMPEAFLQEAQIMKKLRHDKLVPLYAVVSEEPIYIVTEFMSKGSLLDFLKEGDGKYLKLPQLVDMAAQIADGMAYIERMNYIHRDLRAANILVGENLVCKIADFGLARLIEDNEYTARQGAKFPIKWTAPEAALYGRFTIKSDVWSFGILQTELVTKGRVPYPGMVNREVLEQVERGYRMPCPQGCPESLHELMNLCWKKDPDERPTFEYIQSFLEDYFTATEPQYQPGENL
Serine/threonine-protein kinase pim-2 (Homo sapiens), sequence (Q9P1W9 whole entry, looked up): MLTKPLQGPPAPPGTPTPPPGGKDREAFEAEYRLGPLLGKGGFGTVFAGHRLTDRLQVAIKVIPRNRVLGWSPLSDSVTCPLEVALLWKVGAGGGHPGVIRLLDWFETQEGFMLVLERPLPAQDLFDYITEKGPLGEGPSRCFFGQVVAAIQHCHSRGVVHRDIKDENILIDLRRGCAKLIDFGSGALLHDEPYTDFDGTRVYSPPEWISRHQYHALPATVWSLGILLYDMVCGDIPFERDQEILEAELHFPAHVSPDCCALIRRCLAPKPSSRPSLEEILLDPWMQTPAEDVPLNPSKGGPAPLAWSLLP
Eukaryotic translation initiation factor 2-alpha kinase 1 (Homo sapiens), sequence (Q9BQI3 whole entry): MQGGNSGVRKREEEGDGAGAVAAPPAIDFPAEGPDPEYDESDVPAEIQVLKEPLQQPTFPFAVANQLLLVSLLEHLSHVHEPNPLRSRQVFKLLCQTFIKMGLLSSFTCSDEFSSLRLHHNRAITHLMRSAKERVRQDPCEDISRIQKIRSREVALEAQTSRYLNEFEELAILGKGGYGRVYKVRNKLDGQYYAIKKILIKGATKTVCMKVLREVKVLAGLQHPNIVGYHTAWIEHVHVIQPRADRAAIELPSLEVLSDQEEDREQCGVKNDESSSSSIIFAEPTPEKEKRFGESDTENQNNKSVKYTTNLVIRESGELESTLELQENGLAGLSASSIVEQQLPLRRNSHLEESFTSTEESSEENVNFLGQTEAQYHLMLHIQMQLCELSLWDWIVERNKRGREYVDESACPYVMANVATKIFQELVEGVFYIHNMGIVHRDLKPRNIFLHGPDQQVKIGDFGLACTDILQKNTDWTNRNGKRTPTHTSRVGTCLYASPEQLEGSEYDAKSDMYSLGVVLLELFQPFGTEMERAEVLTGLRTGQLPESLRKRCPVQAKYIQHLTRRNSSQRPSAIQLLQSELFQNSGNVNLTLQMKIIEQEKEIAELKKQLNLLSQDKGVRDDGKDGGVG

O=C(N[C@@H](C1CC1)C(F)(F)F)c1cc(-c2cnn3cc(-c4ccc(F)cc4)cnc23)cs1
inhibition [1]: 3%
fold change (FC) [2]: 0.01

CC(C)[C@H](NC(=O)c1cc(-c2cnn3cc(-c4ccc(OCCN5CCCCC5)cc4)cnc23)cs1)C(F)(F)F
fold change (FC) [3]: 0

CNC(=O)c1ccccc1Oc1nc(Nc2cc(OC)c(OC)c(OC)c2)ncc1Br
fold change (FC) [4]: 0.23
inhibition [5]: 3%
inhibition [6]: 66%
inhibition [7]: 0%
